Assay results: ChEMBL document CHEMBL4041497, “Isolation of Phorbol Esters from Euphorbia grandicornis and Evaluation of Protein Kinase C- and Human Platelet-Activating Effects of Euphorbiaceae Diterpenes” (J Nat Prod, 2016)
The source made the active and inactive calls. The calls are words filed in the database; no cut-off is given here.

How the values were obtained:
Protein kinase C (PKC) = assay: Activation of PKC in human platelet assessed as induction of platelet aggregation measured within 15 mins by tribidimetric method
[1] = molecular target: T1, Protein kinase C (PKC) (Homo sapiens) (UniProt O94806+P41743+P17252+P05129+Q05655+P05771+Q05513+Q02156+P24723+Q15139+Q04759); assay: Activation of PKC in human platelet assessed as phosphorylation of PKD at 0.1 uM measured after 10 mins by Western blot analysis
How it was run: (§1)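 Washed human platelets were prewarmed 3 min at 37 °C and exposed to compound for 10 min. They were lysed directly in 2× SDS sample buffer and boiled 5 min, then run on SDS-PAGE. Immunoblots used phospho-specific antibodies (phospho-Ser PKC substrate, p-Akt Ser308, p-ERK, p-p38, p-VASP, p-PKD, p-MARCKS) with HRP anti-rabbit and chemiluminescence. GAPDH served as loading control.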

[2] = molecular target: T1, Protein kinase C (PKC) (Homo sapiens); assay: Activation of PKC in human platelet assessed as increase in platelet secretion by measuring ATP release at 0.1 uM measured after 5 mins by luciferin-luciferase assay
How it was run: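 Tyrode's-suspended washed human platelets (3 × 10^8/mL; Ca2+ 2 mM, glucose 11.1 mM, BSA 3.5 mg/mL). Prewarmed 3 min at 37 °C, then incubated 5 min at 37 °C with compound or DMSO vehicle. Spun 1 min at 4 °C; released ATP in supernatant read by luciferin–luciferase reaction. Means ± SEM, n = 3.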

[3] = molecular target: Protein kinase C delta type (Homo sapiens) (UniProt Q05655); assay: Induction of PKC-delta translocation from cytosol to plasma membrane in human platelet at 0.1 uM measured after 1 min by Western blot analysis
How it was run: (§2)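 Platelets were treated with compound for 1 min, then lysed with 0.1% digitonin (4 °C, 3 min) and spun at 14 000 rpm for 10 min; the supernatant was the cytosol. The pellet was extracted with 1% Triton X-100 and respun; that supernatant was the membrane fraction. Both fractions were immunoblotted for PKC-α, -β, -δ and -θ.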

[4] = molecular target: T1, Protein kinase C (PKC) (Homo sapiens); assay: Activation of PKC in human platelet assessed as phosphorylation of MARCK at 0.1 uM measured after 10 mins by Western blot analysis; how it was run: as §1
[5] = molecular target: T1, Protein kinase C (PKC) (Homo sapiens); assay: Activation of PKC in human platelet assessed as phosphorylation of p38 at 0.1 uM measured after 10 mins by Western blot analysis; how it was run: as §1
[6] = molecular target: Protein kinase C alpha type (Homo sapiens) (UniProt P17252); assay: Induction of PKC-alpha translocation from cytosol to plasma membrane in human platelet at 0.1 uM measured after 1 min by Western blot analysis; how it was run: as §2
[7] = molecular target: T1, Protein kinase C (PKC) (Homo sapiens); assay: Activation of PKC in human platelet assessed as phosphorylation of AKT at ser-308 at 0.1 uM measured after 10 mins by Western blot analysis; how it was run: as §1
[8] = molecular target: Protein kinase C beta type (Homo sapiens) (UniProt P05771); assay: Induction of PKC-beta1 translocation from cytosol to plasma membrane in human platelet at 0.1 uM measured after 1 min by Western blot analysis; how it was run: as §2
[9] = molecular target: T1, Protein kinase C (PKC) (Homo sapiens); assay: Activation of PKC in human platelet assessed as phosphorylation of PKC substrates at 0.1 uM measured after 10 mins by Western blot analysis; how it was run: as §1
[10] = molecular target: T1, Protein kinase C (PKC) (Homo sapiens); assay: Activation of PKC in human platelet assessed as phosphorylation of VASP at 0.1 uM measured after 10 mins by Western blot analysis; how it was run: as §1
[11] = molecular target: T1, Protein kinase C (PKC) (Homo sapiens); assay: Activation of PKC in human platelet assessed as phosphorylation of ERK at 0.1 uM measured after 10 mins by Western blot analysis; how it was run: as §1
[12] = molecular target: T1, Protein kinase C (PKC) (Homo sapiens); assay: Activation of PKC in human platelet assessed as induction of platelet aggregation at 10 uM measured within 15 mins by tribidimetric method
How it was run: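 Washed human platelets in Tyrode's solution (2 mM Ca2+, 11.1 mM glucose, 3.5 mg/mL BSA) at 3 × 10^8 platelets/mL, prewarmed 3 min at 37 °C, then given compound or DMSO vehicle with fast shaking (20 Hz) at 37 °C. Aggregation read turbidimetrically as maximal rise in light transmission at 450 nm within 15 min. Means ± SEM, n = 3.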

[13] = molecular target: T1, Protein kinase C (PKC) (Homo sapiens); assay: Activation of PKC in human platelet assessed as reduction in phosphorylation of VASP at 0.1 uM in presence of PKCalpha/beta inhibitor Go6976 measured after 10 mins by Western blot analysis
How it was run: (§3)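 Human platelets were pretreated 1 min with Go6976 1 μM or DMSO vehicle, then stimulated with compound. Lysates were made in 2× SDS sample buffer and boiled, then run on SDS-PAGE and nitrocellulose blots. Probes were phospho-specific antibodies (PKC substrates, Akt Ser308, MARCKS, VASP, p38) with chemiluminescent detection. GAPDH was the loading control.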

[14] = molecular target: T1, Protein kinase C (PKC) (Homo sapiens); assay: Activation of PKC in human platelet assessed as increase in platelet secretion by measuring ATP release at 0.1 uM in presence of PKC inhibitor GF109203X measured after 5 mins by luciferin-luciferase assay
How it was run: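 Washed human platelets at 3 × 10^8/mL in Tyrode's with Ca2+ 2 mM, glucose 11.1 mM and BSA 3.5 mg/mL. Prewarmed 3 min at 37 °C, then preincubated 3 min with GF109203X 1 μM before compound. After 5 min at 37 °C, spun at 4 °C; supernatant ATP measured by luciferin–luciferase bioluminescence. Means ± SEM, n = 3.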

[15] = molecular target: T1, Protein kinase C (PKC) (Homo sapiens); assay: Activation of PKC in human platelet assessed as reduction in phosphorylation of PKC substrates at 0.1 uM in presence of PKCalpha/beta inhibitor Go6976 measured after 10 mins by Western blot analysis; how it was run: as §3
[16] = molecular target: T1, Protein kinase C (PKC) (Homo sapiens); assay: Activation of PKC in human platelet assessed as increase in platelet secretion by measuring ATP release at 0.1 uM in presence of PKCalpha/beta inhibitor Go6976 measured after 5 mins by luciferin-luciferase assay
How it was run: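 Washed human platelets at 3 × 10^8/mL in Tyrode's with Ca2+ 2 mM, glucose 11.1 mM and BSA 3.5 mg/mL. Pretreated 1 min with Go6976 1 μM or DMSO vehicle, then compound added. After 5 min at 37 °C, centrifuged at 4 °C; supernatant ATP quantified by luciferin–luciferase assay. Means ± SEM, n = 3.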

[17] = molecular target: Protein kinase C theta type (Homo sapiens) (UniProt Q04759); assay: Induction of PKC-theta translocation from cytosol to plasma membrane in human platelet at 0.1 uM measured after 1 min by Western blot analysis; how it was run: as §2
[18] = molecular target: T1, Protein kinase C (PKC) (Homo sapiens); assay: Activation of PKC in human platelet assessed as reduction in phosphorylation of MARCK at 0.1 uM in presence of PKCalpha/beta inhibitor Go6976 measured after 10 mins by Western blot analysis; how it was run: as §3
[19] = molecular target: T1, Protein kinase C (PKC) (Homo sapiens); assay: Activation of PKC in human platelet assessed as reduction in phosphorylation of AKT at ser-308 at 0.1 uM in presence of PKCalpha/beta inhibitor Go6976 measured after 10 mins by Western blot analysis; how it was run: as §3
[20] = molecular target: T1, Protein kinase C (PKC) (Homo sapiens); assay: Activation of PKC in human platelet assessed as reduction in phosphorylation of p38 at 0.1 in presence of PKCalpha/beta inhibitor Go6976 measured after 10 mins by Western blot analysis; how it was run: as §3

Protein kinase C beta type (Homo sapiens), sequence (P05771 2-671 limits assumed): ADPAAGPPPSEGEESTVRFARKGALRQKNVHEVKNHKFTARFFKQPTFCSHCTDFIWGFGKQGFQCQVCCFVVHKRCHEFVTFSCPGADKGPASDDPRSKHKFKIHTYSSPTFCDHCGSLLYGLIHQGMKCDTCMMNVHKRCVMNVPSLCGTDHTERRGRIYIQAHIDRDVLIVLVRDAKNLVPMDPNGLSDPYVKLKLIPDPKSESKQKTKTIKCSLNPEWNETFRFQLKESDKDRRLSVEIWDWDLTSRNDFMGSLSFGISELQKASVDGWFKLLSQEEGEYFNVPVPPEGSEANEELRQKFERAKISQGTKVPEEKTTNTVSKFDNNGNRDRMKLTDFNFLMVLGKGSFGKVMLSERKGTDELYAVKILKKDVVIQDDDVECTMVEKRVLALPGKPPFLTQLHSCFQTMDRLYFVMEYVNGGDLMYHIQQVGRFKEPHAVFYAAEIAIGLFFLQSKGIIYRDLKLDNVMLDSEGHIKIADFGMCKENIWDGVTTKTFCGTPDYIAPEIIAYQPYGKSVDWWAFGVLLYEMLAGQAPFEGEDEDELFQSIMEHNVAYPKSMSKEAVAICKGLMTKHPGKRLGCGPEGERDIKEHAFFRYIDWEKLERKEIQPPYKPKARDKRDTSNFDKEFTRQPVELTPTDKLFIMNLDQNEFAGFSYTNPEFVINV
Protein kinase C delta type (Homo sapiens), sequence (Q05655 whole entry, looked up): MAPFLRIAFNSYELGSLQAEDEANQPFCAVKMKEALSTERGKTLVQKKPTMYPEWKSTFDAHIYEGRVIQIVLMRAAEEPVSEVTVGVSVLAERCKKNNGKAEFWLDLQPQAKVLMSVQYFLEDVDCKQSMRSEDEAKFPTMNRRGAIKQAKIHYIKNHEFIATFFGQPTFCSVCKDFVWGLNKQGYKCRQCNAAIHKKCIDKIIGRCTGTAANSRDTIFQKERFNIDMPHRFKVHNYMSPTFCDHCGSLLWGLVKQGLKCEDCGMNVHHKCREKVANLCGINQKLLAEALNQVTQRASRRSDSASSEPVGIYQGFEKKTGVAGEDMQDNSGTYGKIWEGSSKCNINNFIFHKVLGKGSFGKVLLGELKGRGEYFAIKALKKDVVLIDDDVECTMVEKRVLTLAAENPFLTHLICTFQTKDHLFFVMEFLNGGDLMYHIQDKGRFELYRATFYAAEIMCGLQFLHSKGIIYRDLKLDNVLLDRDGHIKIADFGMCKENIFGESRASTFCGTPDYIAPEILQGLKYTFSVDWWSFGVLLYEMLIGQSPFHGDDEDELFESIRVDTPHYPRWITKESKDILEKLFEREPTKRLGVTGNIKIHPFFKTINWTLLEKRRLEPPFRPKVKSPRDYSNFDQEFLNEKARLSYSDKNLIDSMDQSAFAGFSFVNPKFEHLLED
Protein kinase C theta type (Homo sapiens), sequence (Q04759 whole entry, looked up): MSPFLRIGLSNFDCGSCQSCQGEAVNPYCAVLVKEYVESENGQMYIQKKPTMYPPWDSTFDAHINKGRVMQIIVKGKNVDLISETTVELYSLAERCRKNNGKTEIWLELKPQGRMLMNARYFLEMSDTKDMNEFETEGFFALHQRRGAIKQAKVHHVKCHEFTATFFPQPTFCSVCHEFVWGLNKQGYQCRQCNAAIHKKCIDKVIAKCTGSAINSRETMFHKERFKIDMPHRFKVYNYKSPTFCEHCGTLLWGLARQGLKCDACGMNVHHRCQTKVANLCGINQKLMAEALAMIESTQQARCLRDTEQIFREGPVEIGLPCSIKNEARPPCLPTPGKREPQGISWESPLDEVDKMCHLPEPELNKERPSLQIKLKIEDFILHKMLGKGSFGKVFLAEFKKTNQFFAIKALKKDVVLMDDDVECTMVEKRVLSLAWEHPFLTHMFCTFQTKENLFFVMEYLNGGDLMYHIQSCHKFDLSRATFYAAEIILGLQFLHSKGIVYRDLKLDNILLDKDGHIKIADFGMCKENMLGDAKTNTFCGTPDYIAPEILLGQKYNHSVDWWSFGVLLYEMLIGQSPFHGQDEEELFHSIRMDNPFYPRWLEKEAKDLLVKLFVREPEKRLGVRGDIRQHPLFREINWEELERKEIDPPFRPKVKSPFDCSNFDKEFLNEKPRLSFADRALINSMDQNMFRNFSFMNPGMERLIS

With `C/C=C(/C)C(=O)OC[C@]1(C)[C@H]2[C@@H]3C=C(COC(C)=O)C[C@]4(O)C(=O)C(C)=C[C@H]4[C@@]3(O)[C@H](C)C[C@]21OC(=O)C(C)C` the EC50 (Protein kinase C (PKC)) was 6.08 µM.
In the case of `C/C=C(/C)C(=O)O[C@H]1C(C)=C[C@]23C(=O)[C@@H](C=C(C)[C@@H](O)[C@]12O)[C@H]1[C@@H](C[C@H]3C)C1(C)C`, the EC50 (Protein kinase C (PKC)) is reported as 5.04 µM.
With `C/C=C(/C)C(=O)O[C@H]1C(C)=C[C@]23C(=O)[C@@H](C=C(CO)[C@@H](O)[C@]12O)[C@H]1[C@@H](C[C@H]3C)C1(C)C` [INGENOL MEBUTATE] the Activity [1] was “Active”, the Activity [2] was “Active” and the Activity [3] was “Active”. The Activity [4] was “Active”, the Activity [5] was “Active” and the EC50 (Protein kinase C (PKC)) was 0.0725 µM. The Activity [6] was “Active”, the Activity [7] was “Active” and the Activity [8] was “Active”. For the same compound, the Activity [9] was “Active”, the Activity [10] was “Active” and the Activity [11] was “Active”.
With `CC(=O)O[C@@H]1[C@H]2[C@@H](OC(=O)c3ccccc3)[C@@H](C)C[C@]2(OC(C)=O)[C@@H](OC(C)=O)[C@]2(C)OC[C@]13C(=O)C=C[C@H](C(C)(C)OC(C)=O)[C@@H]23` the Activity [12] was “inactive”.
`C=C1[C@H](OC(C)=O)CC(=O)C(C)(C)/C=C/[C@@H](C)C(=O)[C@@]2(OC(C)=O)C[C@@](C)(OC(=O)c3ccccc3)[C@H](OC(C)=O)[C@@H]2[C@H]1OC(C)=O` was tested, and the Activity [12] was “inactive”.
With `C=C1[C@H](OC(C)=O)CC(=O)C(C)(C)/C=C/[C@@H](C)C(=O)[C@@]2(OC(C)=O)C[C@@](C)(OC(C)=O)[C@H](OC(C)=O)[C@@H]2[C@H]1OC(C)=O` the Activity [12] was “inactive”.
With `CCCCCCCCCCCCCC(=O)O[C@@H]1[C@@H](C)[C@@]2(O)[C@@H](C=C(CO)C[C@]3(O)C(=O)C(C)=C[C@@H]23)[C@@H]2C(C)(C)[C@]12OC(C)=O` the Activity [13] was “inactive”, the Activity [14] was “inactive” and the Activity [1] was “Active”. For the same compound, the Activity [2] was “Active”, the Activity [3] was “Active” and the Activity [15] was “inactive”. The Activity [16] was “inactive”, the Activity [17] was “Active” and the Activity [4] was “Active”. For the same compound, the Activity [5] was “Active”, the Activity [6] was “Active” and the Activity [18] was “inactive”. For the same compound, the Activity [19] was “inactive”, the Activity [7] was “Active” and the Activity [8] was “Active”. For the same compound, the Activity [9] was “Active”, the Activity [20] was “inactive” and the Activity [10] was “Active”. The Activity [11] was “Active”.
